Most compounds without a hit are left out; they make up all but 6.7% or so of the library.
Beta cell apopt – blocks beta cell apoptosis; INS-1E cytokine-induced death, ATP luminescence, 48 h; percent of positive-control rescue, neutral wells zero; protection from apoptosis, % (concentration not given with the values); 300,000 compounds, 0.8% hits;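 active means Every replicate reaches about 75%, or at least half do and their mean reaches it too, limit read from the data; inconclusive means At least half of replicates reach the limit but their mean does not; inactive means Under half of replicates reach the limit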;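 further: higher means more ATP so stronger rescue from cytokine killing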
PREPL inhibitor – inhibits the human prolyl oligopeptidase-like enzyme; Q4J6C6; recombinant PREPL, fluorescence polarization activity-based probe; inhibition, % at 5.96 µM; 320,000 compounds, 0.68% hits; AID 2751; in the data active means inhibition above about 43%
Target sequence (Q4J6C6 whole entry, looked up): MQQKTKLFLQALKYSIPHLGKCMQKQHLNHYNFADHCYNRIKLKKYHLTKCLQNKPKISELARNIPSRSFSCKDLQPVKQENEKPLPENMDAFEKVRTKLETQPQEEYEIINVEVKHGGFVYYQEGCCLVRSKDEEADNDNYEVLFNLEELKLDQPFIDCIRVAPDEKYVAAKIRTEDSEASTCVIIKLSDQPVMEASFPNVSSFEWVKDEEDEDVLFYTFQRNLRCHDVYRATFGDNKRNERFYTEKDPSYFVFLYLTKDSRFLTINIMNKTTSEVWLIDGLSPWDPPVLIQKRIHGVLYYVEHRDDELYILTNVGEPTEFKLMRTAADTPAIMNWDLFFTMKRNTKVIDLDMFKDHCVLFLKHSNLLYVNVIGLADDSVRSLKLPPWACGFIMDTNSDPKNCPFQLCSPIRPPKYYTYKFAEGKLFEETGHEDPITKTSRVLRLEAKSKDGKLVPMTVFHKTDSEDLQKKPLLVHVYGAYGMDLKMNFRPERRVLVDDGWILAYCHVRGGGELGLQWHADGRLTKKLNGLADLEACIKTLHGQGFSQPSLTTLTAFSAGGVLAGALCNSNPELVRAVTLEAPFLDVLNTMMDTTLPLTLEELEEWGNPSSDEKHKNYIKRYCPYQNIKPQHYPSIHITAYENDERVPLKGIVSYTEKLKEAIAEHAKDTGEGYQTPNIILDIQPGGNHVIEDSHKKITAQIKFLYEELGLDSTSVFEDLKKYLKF
T cruzi repl – T. cruzi replication inhibition. inhibition, % (test concentration not listed). 300,000 compounds, 1.4% hits. AID 1885. T. cruzi beta-gal in NIH3T3, luminescence, 90 h;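 active means mean inhibition across valid replicates above about 55%, limit read from the data; inconclusive means mean below that limit but half or more replicates reach it; inactive means mean below it, under half of replicates reach it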;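 further: signal also drops with host cell toxicity which is not excluded here; higher percent means less beta-gal luminescence so fewer parasites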
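assay system = mouse NIH/3T3 fibroblasts infected with β-gal-expressing T. cruzi Tulahuen C4 | input = 5,000 NIH/3T3 host cells per well | buffer or medium = DMEM plus 2% FBS | timing = 3 h host attachment, then at least 90 h co-culture | measured by = GalScreen luminescence, 60 min | evaluation = luminescence reflecting intracellular parasite burden, expressed as percent inhibition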
CSC inhib – cancer stem cell inhibition; cancer stem cell-like cells viability, luminescence; inhibition, % at 7.5 µM; 300,000 compounds, 1.1% hits; AID 2717; in the data active means inhibition above about 75%; inconclusive means no clear call, values can overlap the other calls; tested in HMLE shEcad cells
NR3A LBD binder – modulators (binders) of human NR3A ligand-binding domain; AID 1259313; NR3A LBD differential scanning fluorimetry, Tm shift; 0% = protein alone, 100% = glycine-bound protein; 340,000 compounds, 2.5% hits; Tm shift relative to glycine control, % at 25 µM;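 active means melting temperature shift of at least 10% of the positive control shift, at one fixed dose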
CHOP inh – inhibitors of CHOP induction in ER stress response; CHO-K1 CHOP-promoter luciferase, tunicamycin-induced, 15-18 h; inhibition, % at 10 µM; 220,000 compounds, 3.8% hits; AID 2732;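 active means compounds that reduced the stress-induced luciferase reporter signal by more than about 70% of percent inhibition, limit read from the data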
A number is an active result; - = inactive; ? = inconclusive; . = not tested or not shown.

SMILES	Beta cell apopt	PREPL inhibitor	T cruzi repl	CSC inhib	NR3A LBD binder	CHOP inh
Oc1ccccc1N=Nc1nc(-c2ccccc2)c(-c2ccccc2)[nH]1	86	-	63	.	-	-
CCCCN(CCCC)C(=S)N/N=C/c1c(C)[nH]n(-c2ccccc2)c1=O	86.7	-	-	-	-	-
Nc1nn(S(=O)(=O)c2ccccc2)cc1-c1cccc([N+](=O)[O-])c1	-	-	57	-	22	-
CCN(CC)CCCNC(=O)c1ccc(S(=O)(=O)Nc2ccc(C)c(C)c2)cc1	-	-	.	.	-	.
C=CCn1c2ccccc2c2nnc(SCCCn3c(=O)[nH]c4ccccc43)nc21	.	.	.	.	-	-
Cc1ccc(NC(=O)COC(=O)C2CCN(c3ccc(C(F)(F)F)cn3)CC2)cc1	-	-	.	.	-	.
Clc1ccc(-n2ncc3c(N4CCCC4)ncnc32)cc1	-	-	-	-	-	78
CC(=O)Nc1ccc(OS(=O)(=O)c2cc(Cl)ccc2C)cc1	-	-	-	-	-	-
S=C(NC1CCCCC1)N1CCc2ccccc2C1	-	-	-	-	11	-
COc1ccc(CC(=O)Nc2nn(C)c3nc4c(C)cccc4cc23)cc1	-	-	-	-	-	81
Fc1ccc2[nH]c3c(N4CCN(C5CCCCC5)CC4)ncnc3c2c1	-	-	-	-	.	-
O=C(O)c1cccc(S(=O)(=O)N2CCN(C(c3ccccc3)c3ccccc3)CC2)c1	-	-	-	-	-	-
Cc1ccc(Nc2nc(COC(=O)COc3ccc(C=O)cc3)cs2)cc1	-	-	-	-	10	-
Cc1ccccc1-c1nc2sc3c(c2c(=O)n1N)CCCC3	.	-	-	-	-	-
Cc1ccc2nc(SCC(=O)c3ccc4c(c3)NC(=O)CO4)[nH]c2c1	-	-	-	-	-	-
CCOc1cc(/C=N/NC(=O)c2ccc(=O)n(C)c2)ccc1O	-	-	-	.	-	-
CCN(CC)S(=O)(=O)c1ccc(C)c(NC(=O)COc2ccc(Cl)cc2Br)c1	-	-	-	-	-	74.4
CCOc1ccc(OCC(=O)N(CCC2=CCCCC2)c2c(N)n(Cc3ccccc3)c(=O)[nH]c2=O)cc1	.	-	-	75.8	.	.
O=[N+]([O-])c1ccc(-c2nc(-c3cccs3)c(-c3cccs3)[nH]2)cc1	-	-	-	-	-	92
C=CCSC(=C(C#N)C#N)c1cc2c([nH]1)CCCC2	-	-	-	101	-	-
CCN(CC)CCCNC(=O)C1c2ccccc2C(=O)N(CCOC)C1c1ccc(F)cc1 (stereo unspecified)	-	-	-	-	-	-
O=C(CCn1c(=O)c2cccn2c2cccnc21)NCc1cccc(Cl)c1	-	-	-	-	10.5	.
CC(=O)Nc1ccc(C=NNc2ccc(S(=O)(=O)Nc3ccccc3C(=O)O)cc2[N+](=O)[O-])cc1	-	-	.	-	22	.
CCOc1ccc(CNC(=S)N/N=C/c2ccc(OC)c(OC)c2)cc1	-	-	-	-	-	-
Cc1ccc(-c2nnn(CC(=O)N(c3ccccc3)C(C(=O)NC3CCCC3)c3ccco3)n2)o1 (stereo unspecified)	-	-	-	-	-	94
SMILES	Beta cell apopt	PREPL inhibitor	T cruzi repl	CSC inhib	NR3A LBD binder	CHOP inh
Cc1c(Nc2cc(N3CCOCC3)c3nonc3c2[N+](=O)[O-])c(=O)n(-c2ccccc2)n1C	.	-	-	-	.	-
CN1CCN(C(=O)C(C(=O)c2ccc(F)cc2)n2ccccc2=O)CC1 (stereo unspecified)	-	-	-	-	-	-
COc1ccc(O)c(/C=N/NC(=O)c2ccc(N3CCCC3=O)cc2)c1	-	-	-	-	-	.
O=C(OCc1cc(=O)n2c(n1)sc1ccccc12)c1ccc(O)cc1	-	-	-	-	-	-
O=C(CCCCCn1c(=S)[nH]c2ccc(N3CCOCC3)cc2c1=O)NC1CCN(Cc2ccccc2)CC1	-	-	65	-	-	-
O=C(Nc1sc2c(c1C(=O)c1ccccc1)CCCC2)c1cccnc1	-	-	-	-	-	-
O=C(NC(N1CCOCC1)C(Cl)(Cl)Cl)c1ccccc1Cl (stereo unspecified)	-	-	-	-	-	-
CCN(CC)C(=O)c1c[nH]c2ccc(S(=O)(=O)Nc3cc(C)cc(C)c3)cc2c1=O	.	-	.	-	-	-
CCCCn1c(SCC(N)=O)nc2sc3c(c2c1=O)CCC3	-	-	-	98.7	-	.
CCC(=O)Oc1c(S(=O)(=O)c2ccc(C)cc2)c(C)nn1C(C)(C)C	-	-	-	-	15.1	-
CC(C)(C)C(=O)Nc1ccc(C(=O)CSc2nnc(C3CC3)n2C2CC2)cc1	-	-	.	.	-	.
COCCN(C(=O)COC(=O)CCc1c[nH]c2ccccc12)c1c(N)n(Cc2ccccc2)c(=O)[nH]c1=O	-	-	-	-	-	.

Bioassay records from PubChem BioAssay.
